Measurements reported in ChEMBL document CHEMBL1143146, “Multicomponent reactions in fungicide research: the discovery of mandipropamid” (2008).
Values after ≈ are worked out from the molar mass of the structure shown.

Legend:
Plasmopara viticola = experiment: Antifungal activity against Plasmopara viticola in grape downy mildew after 6 days; assay type: functional; conditions: 144 h
In short: (§1)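 Greenhouse trials on whole plants. Disease incidence read after incubation at 20 °C and 95% relative humidity: 4 days on tomato, 6 days on grape. Potency is given as EC80, the concentration in mg L-1 (ppm) giving 80% activity.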

Phytophthora infestans = experiment: Antifungal activity against Phytophthora infestans in tomato late blight after 4 days; assay type: functional; conditions: 96 h; in short: as §1

Row | SMILES | EC80 (Plasmopara viticola) | EC80 (Phytophthora infestans)
1 | C#CCOc1ccc(CCNC(=O)C(NS(=O)(=O)N(C)C)c2ccc(OC)cc2)cc1OC (stereo not given) | 34.9 mg/L (≈ 73.4 µM) | 8 mg/L (≈ 16.8 µM)
2 | C#CCOc1ccc(CCNC(=O)C(NS(=O)(=O)N(C)C)c2ccc(C)c(C)c2)cc1OC (stereo not given) | 28.7 mg/L (≈ 60.6 µM) | 12.2 mg/L (≈ 25.8 µM)
3 | C#CCOc1ccc(CCNC(=O)C(OCC#C)c2cc(Cl)cc(Cl)c2Cl)cc1OC (stereo not given) | 44.2 mg/L (≈ 91.9 µM) | > 200 mg/L
4 | C#CCOc1ccc(CCNC(=O)C(OCC#C)c2ccc3c(c2)Cc2ccccc2-3)cc1OC (stereo not given) | 19.3 mg/L (≈ 41.5 µM) | 4.8 mg/L (≈ 10.3 µM)
5 | C#CCOc1ccc(CCNC(=O)C(OCC#C)c2cccs2)cc1OC (stereo not given) | 1.4 mg/L (≈ 3.65 µM) | 2.1 mg/L (≈ 5.48 µM)
6 | C#CCOc1ccc(CCNC(=O)C(OCC#C)c2cc(F)c(F)c(F)c2)cc1OC (stereo not given) | 19.7 mg/L (≈ 45.7 µM) | 26.2 mg/L (≈ 60.7 µM)
7 | C#CCOc1ccc(CCNC(=O)C(NS(=O)(=O)N(C)C)c2ccc(SC)cc2)cc1OC (stereo not given) | 16.2 mg/L (≈ 33 µM) | 34.9 mg/L (≈ 71 µM)
8 | C#CCOc1ccc(CCNC(=O)C(OCC#C)c2cccc(Cl)c2Cl)cc1OC (stereo not given) | 25.5 mg/L (≈ 57.1 µM) | 168 mg/L (≈ 377 µM)
9 | C#CCOc1ccc(CCNC(=O)C(CC2=C(C)CCCC2(C)C)OCC#C)cc1OC (stereo not given) | 124 mg/L (≈ 283 µM) | 51.4 mg/L (≈ 117 µM)
10 | C#CCOc1ccc(CCNC(=O)C(OCC#C)c2ccc(Br)cc2F)cc1OC (stereo not given) | 1.8 mg/L (≈ 3.79 µM) | 5.3 mg/L (≈ 11.2 µM)
11 | C#CCOc1ccc(CCNC(=O)C(NS(=O)(=O)N(C)C)c2ccc(CC)cc2)cc1OC (stereo not given) | 5.1 mg/L (≈ 10.8 µM) | 2.6 mg/L (≈ 5.49 µM)
12 | C#CCOc1ccc(CCNC(=O)C(NS(=O)(=O)N(C)C)c2cccc(C)c2)cc1OC (stereo not given) | 116 mg/L (≈ 253 µM) | 150 mg/L (≈ 326 µM)
13 | C#CCOc1ccc(CCNC(=O)C(OCC#C)c2ccc(F)cc2)cc1OC (stereo not given) | 3.4 mg/L (≈ 8.6 µM) | 1.8 mg/L (≈ 4.55 µM)
14 | C#CCOc1ccc(CCNC(=O)C(OCC#C)c2ccc(CC)cc2)cc1OC (stereo not given) | 3.1 mg/L (≈ 7.64 µM) | 7.5 mg/L (≈ 18.5 µM)
15 | C#CCOc1ccc(CCNC(=O)C(OCC#C)c2ccc(F)cc2F)cc1OC (stereo not given) | 5 mg/L (≈ 12.1 µM) | 4.6 mg/L (≈ 11.1 µM)
16 | C#CCOc1ccc(CCNC(=O)C(OCC#C)c2cccc(Br)c2)cc1OC (stereo not given) | 4.9 mg/L (≈ 10.7 µM) | 4.9 mg/L (≈ 10.7 µM)
17 | C#CCOc1ccc(CCNC(=O)C(NS(=O)(=O)N(C)C)c2ccc(Br)cc2)cc1OC (stereo not given) | 39.4 mg/L (≈ 75.1 µM) | 7.8 mg/L (≈ 14.9 µM)
18 | C#CCOc1ccc(CCNC(=O)C(COc2ccc(C)cc2)OCC#C)cc1OC (stereo not given) | 1.8 mg/L (≈ 4.27 µM) | 0.1 mg/L (≈ 0.237 µM)
19 | C#CCOc1ccc(CCNC(=O)C(COc2ccc(Cl)cc2)OCC#C)cc1OC (stereo not given) | 0.6 mg/L (≈ 1.36 µM) | 0.02 mg/L (≈ 0.0453 µM)
20 | C#CCOc1ccc(CCNC(=O)C(NS(=O)(=O)N(C)C)c2ccc(Cl)cc2)cc1OC (stereo not given) | 13.8 mg/L (≈ 28.8 µM) | 10.6 mg/L (≈ 22.1 µM)

Row | SMILES | EC80 (Plasmopara viticola) | EC80 (Phytophthora infestans)
21 | C#CCOc1ccc(CCNC(=O)C(OCC#C)c2cccc(F)c2)cc1OC (stereo not given) | 1.8 mg/L (≈ 4.55 µM) | 10.2 mg/L (≈ 25.8 µM)
22 | C#CCOc1ccc(CCNC(=O)C(OCC#C)c2cccc(OC)c2)cc1OC (stereo not given) | 1.7 mg/L (≈ 4.17 µM) | 46.2 mg/L (≈ 113 µM)
23 | C#CCOc1ccc(CCNC(=O)C(NS(=O)(=O)N(C)C)c2ccc(F)c(Cl)c2)cc1OC (stereo not given) | 59.8 mg/L (≈ 120 µM) | 186 mg/L (≈ 374 µM)
24 | C#CCOc1ccc(CCNC(=O)C(NS(=O)(=O)N(C)C)c2ccc(F)c(F)c2)cc1OC (stereo not given) | 46.3 mg/L (≈ 96.2 µM) | 110 mg/L (≈ 228 µM)
25 | C#CCOc1ccc(CCNC(=O)C(NS(=O)(=O)N(C)C)c2ccc(CCC)cc2)cc1OC (stereo not given) | 16.7 mg/L (≈ 34.2 µM) | 3.1 mg/L (≈ 6.36 µM)
26 | C#CCOc1ccc(CCNC(=O)C(NS(=O)(=O)N(C)C)c2ccc(C(C)C)cc2)cc1OC (stereo not given) | 14.6 mg/L (≈ 29.9 µM) | 26.2 mg/L (≈ 53.7 µM)
27 | C#CCOc1ccc(CCNC(=O)C(NS(=O)(=O)N(C)C)c2ccc(Cl)c(Cl)c2)cc1OC (stereo not given) | 51.5 mg/L (≈ 100 µM) | 19.2 mg/L (≈ 37.3 µM)
28 | C#CCOc1ccc(CCNC(=O)C(OCC#C)c2ccccc2)cc1OC (stereo not given) | 1.3 mg/L (≈ 3.44 µM) | 0.5 mg/L (≈ 1.32 µM)
29 | C#CCOc1ccc(CCNC(=O)C(NS(=O)(=O)N(C)C)c2ccc(F)cc2)cc1OC (stereo not given) | 78.3 mg/L (≈ 169 µM) | 45.7 mg/L (≈ 98.6 µM)
30 | C#CCOc1ccc(CCNC(=O)C(OCC#C)C2CCCCC2)cc1OC (stereo not given) | 5.3 mg/L (≈ 13.8 µM) | 47.6 mg/L (≈ 124 µM)
31 | C#CCOc1ccc(CCNC(=O)C(OCC#C)c2ccc(C)c(Cl)c2)cc1OC (stereo not given) | 1.5 mg/L (≈ 3.52 µM) | 2.4 mg/L (≈ 5.63 µM)
32 | C#CCOc1ccc(CCNC(=O)C(OCC#C)c2ccc(C=C)cc2)cc1OC (stereo not given) | 2 mg/L (≈ 4.96 µM) | 3.3 mg/L (≈ 8.18 µM)
33 | C#CCOc1ccc(CCNC(=O)C(OCC#C)c2ccc(Cl)c(Cl)c2)cc1OC (stereo not given) | 3.4 mg/L (≈ 7.62 µM) | 4.8 mg/L (≈ 10.8 µM)
34 | C#CCOc1ccc(CCNC(=O)C(OCC#C)c2ccc(Br)cc2)cc1OC (stereo not given) | 2.6 mg/L (≈ 5.7 µM) | 3.4 mg/L (≈ 7.45 µM)
35 | C#CCOc1ccc(CCNC(=O)C(OCC#C)c2ccc(C)cc2)cc1OC (stereo not given) | 5.2 mg/L (≈ 13.3 µM) | 9.7 mg/L (≈ 24.8 µM)
36 | C#CCOc1ccc(CCNC(=O)C(OCC#C)c2ccc3c(c2)OCCO3)cc1OC (stereo not given) | 2.2 mg/L (≈ 5.05 µM) | 16.7 mg/L (≈ 38.3 µM)
37 | C#CCOc1ccc(CCNC(=O)C(COCc2ccccc2)OCC#C)cc1OC (stereo not given) | 20.4 mg/L (≈ 48.4 µM) | 0.3 mg/L (≈ 0.712 µM)
38 | C#CCOc1ccc(CCNC(=O)C(OCC#C)c2cccc(Cl)c2)cc1OC (stereo not given) | 2.4 mg/L (≈ 5.83 µM) | 3.7 mg/L (≈ 8.98 µM)
39 | C#CCOc1ccc(CCNC(=O)C(NS(=O)(=O)N(C)C)c2ccc(C(F)(F)F)cc2)cc1OC (stereo not given) | 5.8 mg/L (≈ 11.3 µM) | 3.4 mg/L (≈ 6.62 µM)
40 | C#CCOc1ccc(CCNC(=O)C(OCC#C)c2ccc(CCCC)cc2)cc1OC (stereo not given) | 10.4 mg/L (≈ 24 µM) | 25.9 mg/L (≈ 59.7 µM)

Row | SMILES | EC80 (Plasmopara viticola) | EC80 (Phytophthora infestans)
41 | C#CCOc1ccc(CCNC(=O)C(OCC#C)c2cccc(C(F)(F)F)c2)cc1OC (stereo not given) | 3.8 mg/L (≈ 8.53 µM) | 5 mg/L (≈ 11.2 µM)
42 | C#CCOc1ccc(CCNC(=O)C(OCC#C)c2ccc(SC)cc2)cc1OC (stereo not given) | 5.3 mg/L (≈ 12.5 µM) | 7.6 mg/L (≈ 17.9 µM)
43 | C#CCOc1ccc(CCNC(=O)C(NS(=O)(=O)N(C)C)c2ccc(OCC)cc2)cc1OC (stereo not given) | 35 mg/L (≈ 71.5 µM) | 24.7 mg/L (≈ 50.4 µM)
44 | C#CCOc1ccc(CCNC(=O)C(Cc2ccc(Cl)cc2)OCC#C)cc1OC (stereo not given) | 18.6 mg/L (≈ 43.7 µM) | 26.3 mg/L (≈ 61.7 µM)
45 | C#CCOc1ccc(CCNC(=O)C(OCC#C)c2ccc(C)c(C)c2)cc1OC (stereo not given) | 1.6 mg/L (≈ 3.95 µM) | 3.2 mg/L (≈ 7.89 µM)
46 | C#CCOc1ccc(CCNC(=O)C(OCC#C)c2ccc(CCC)cc2)cc1OC (stereo not given) | 1.7 mg/L (≈ 4.05 µM) | 4.4 mg/L (≈ 10.5 µM)
47 | C#CCOc1ccc(CCNC(=O)C(OCC#C)c2ccc(C(F)(F)F)cc2)cc1OC (stereo not given) | 11.6 mg/L (≈ 26 µM) | 8 mg/L (≈ 18 µM)
48 | C#CCOc1ccc(CCNC(=O)C(OCC#C)c2ccccc2Cl)cc1OC (stereo not given) | > 200 mg/L | 81.1 mg/L (≈ 197 µM)
49 | C#CCOc1ccc(CCNC(=O)C(OCC#C)c2ccc(COC)cc2)cc1OC (stereo not given) | 13.8 mg/L (≈ 32.7 µM) | 2.6 mg/L (≈ 6.17 µM)
50 | C#CCOc1ccc(CCNC(=O)C(OCC#C)c2cc(C)cc(C)c2)cc1OC (stereo not given) | 56.4 mg/L (≈ 139 µM) | 41.9 mg/L (≈ 103 µM)
51 | C#CCOc1ccc(CCNC(=O)C(NS(=O)(=O)N(C)C)c2ccccc2C)cc1OC (stereo not given) | > 200 mg/L | > 200 mg/L
52 | C#CCOc1ccc(CCNC(=O)C(OCC#C)c2cccc(C)c2)cc1OC (stereo not given) | 1.7 mg/L (≈ 4.34 µM) | 6.4 mg/L (≈ 16.3 µM)
53 | C#CCOc1ccc(CCNC(=O)C(OCC#C)c2ccc(OC)cc2)cc1OC (stereo not given) | 1.6 mg/L (≈ 3.93 µM) | 2.3 mg/L (≈ 5.64 µM)
54 | C#CCOc1ccc(CCNC(=O)C(NS(=O)(=O)N(C)C)c2ccc(C)cc2)cc1OC (stereo not given) | 3.2 mg/L (≈ 6.96 µM) | 2.5 mg/L (≈ 5.44 µM)
55 | C#CCOc1ccc(CCNC(=O)C(NS(=O)(=O)N(C)C)c2ccc(OC(F)(F)F)cc2)cc1OC (stereo not given) | 46.4 mg/L (≈ 87.6 µM) | 18.8 mg/L (≈ 35.5 µM)
56 | C#CCOc1ccc(CCNC(=O)C(OCC#C)c2ccc(C(C)C)cc2)cc1OC (stereo not given) | 2.8 mg/L (≈ 6.67 µM) | 6.1 mg/L (≈ 14.5 µM)
57 | C#CCOc1ccc(CCNC(=O)C(NS(=O)(=O)N(C)C)c2ccccc2)cc1OC (stereo not given) | 28.5 mg/L (≈ 64 µM) | 81.2 mg/L (≈ 182 µM)
58 | C#CCOc1ccc(CCNC(=O)C(NS(=O)(=O)N(C)C)c2ccc(C(C)(C)C)cc2)cc1OC (stereo not given) | 20.2 mg/L (≈ 40.3 µM) | 143 mg/L (≈ 285 µM)
59 | C#CCOc1ccc(CCNC(=O)C(OCC#C)c2cccnc2)cc1OC (stereo not given) | > 200 mg/L | 186 mg/L (≈ 492 µM)
60 | C#CCOc1ccc(CCNC(=O)C(OCC#C)c2ccc(Cl)cc2)cc1OC (stereo not given) [MANDIPROPAMID] | 1.2 mg/L (≈ 2.91 µM) | 0.1 mg/L (≈ 0.243 µM)
